The subject of assay [1] is Influenza A virus. The assay can be described thus: Antiviral activity against multidrug-resistant Influenza A virus A/Switzerland/9715293/2013 (H3N2) expressing M2 proton channel S31N mutant infected in MDCK cells harboring ST6Gal1 gene assessed as reduction in plaque formation measured after 2 days post infection by crystal violet staining based. Format: functional, cell-based.

The subject of assay [2] is Matrix protein 2 (Influenza A virus (A/Udorn/307/1972(H3N2))), P0DOF8 [S31N]. The assay can be described thus: Inhibition of Influenza A virus amantadine-resistant M2 proton channel S31N mutant expressed in Xenopus laevis oocyte at 100 uM at pH 5.5 after 2 mins by two-electrode patch clamp assay relative to control. The procedure, abridged:
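Xenopus laevis oocytes microinjected with RNA for AM2-WT or AM2-S31N; channel activated at pH 5.5; two-electrode voltage clamp current recorded after 2 min exposure to 100 μM compound; expressed as percent current inhibition; three repeats on different oocytes, mean reported.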
(In patch-clamp work, channel activity is measured electrically.)

The subject of assay [3] is Influenza A virus (A/California/07/2009(H1N1)). The assay can be described thus: (§1) Antiviral activity against amantadine-resistant Influenza A virus A/California/07/2009 (H1N1) expressing M2 proton channel S31N mutant infected in MDCK cells harboring ST6Gal1 gene assessed as reduction in plaque formation measured after 2 days post infection by crystal violet staining based. Format: functional, cell-based.

A short description of assay [4]: Antiviral activity against amantadine-resistant Influenza A virus A/California/07/2009 (H1N1) expressing M2 proton channel S31N mutant infected in MDCK cells harboring ST6Gal1 gene assessed as reduction in plaque formation at 10 uM measured after 2 days post infection by crystal violet staining based assay relative to control. The class given is functional. Further details: scale not given: the % may be the effect or the level left. A digest of the protocol:
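ST6Gal I-expressing MDCK monolayers infected with ~100 pfu in DMEM/0.5% BSA, 1 h at 4 °C then 1 h at 37 °C; inoculum removed, PBS wash, overlay of DMEM with 1.2% Avicel and NAT (2.0 μg/mL) containing compound at 10 μM; 2-day incubation; plaque formation expressed as percent of DMSO control.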

Assay [5] can be described thus: Antiviral activity against amantadine/oseltamivir-resistant Influenza A virus A/Washington/29/2009 (H1N1) expressing AM2-S31N/neuraminidase-H275Y mutant infected in MDCK cells harboring ST6Gal1 gene assessed as reduction in plaque formation measured after 2 days post infection by crystal violet staining based. Format: functional, cell-based.
A short description of assay [6]: as §1. The class given is functional, cell-based.
Assay [7] deals with Influenza A virus (A/California/07/2009(H1N1)). Kind of assay: Antiviral activity against amantadine-resistant Influenza A virus A/California/07/2009 (H1N1) expressing M2 proton channel S31N mutant infected in MDCK cells harboring ST6Gal1 gene assessed as reduction in plaque formation up to 30 uM measured after 2 days post infection by crystal violet staining based. The class given is functional, cell-based.

The source made the active and inactive calls. No cut-off for these calls is given here.

Turning to `Clc1ccc(-c2cc(CNC34CC5CC(CC(C5)C3)C4)no2)s1`, the EC50 in assay [1] and in assay [5] was 0.2 µM in each case. For the same compound, the inhibition in assay [2] is 78.8%. For the same compound, the Activity entry was “Dose-dependent effect” in assay [3] and 0% in assay [4].

With `N#Cc1ccc(-c2cc(CNC34CC5CC(CC(C5)C3)C4)no2)cc1`, the inhibition in assay [2] is 72.2%. In addition, the Activity in assay [4] stood at 28%.

Regarding `c1ccc(-c2ccc(-c3cc(CNC45CC6CC(CC(C6)C4)C5)no3)cc2)cc1`, in assay [2], the inhibition was found to be 45.6%. Further, in assay [4], the Activity is 36%.

In assay [2], `COC(=O)c1ccc(-c2cc(CNC34CC5CC(CC(C5)C3)C4)no2)cc1` showed an inhibition of 73.6%. Also, the Activity in assay [4] is listed as 24.1%.

In assay [2], `CS(=O)(=O)c1ccccc1-c1cc(CNC23CC4CC(CC(C4)C2)C3)no1` returned an inhibition of 9.8%. Also, the Activity in assay [4] is on record as 110%.

For the compound `COc1ccccc1-c1cc(CNC23CC4CC(CC(C4)C2)C3)no1`, the inhibition in assay [2] is 51.8%. The Activity in assay [4] was 62.1%.

In assay [2], `c1ccc2c(-c3cc(CNC45CC6CC(CC(C6)C4)C5)no3)cccc2c1` returned an inhibition of 56.8%. In addition, in assay [4], the Activity was determined as 36.1%.

`Oc1ccccc1-c1cc(CNC23CC4CC(CC(C4)C2)C3)no1` had an inhibition in assay [2] of 71.5%. The values for the Activity entry in assay [3] and in assay [4] were “Dose-dependent effect” and 3.4%, respectively. The EC50 in assay [6] was 0.5 µM.

The compound `CSc1ccccc1-c1cc(CNC23CC4CC(CC(O)(C4)C2)C3)no1` returned an inhibition in assay [2] of 90.6%. For the same compound, the Activity entry in assay [3] was “Dose-dependent effect”; in assay [4], 9.2%. Further, in assay [6], the EC50 is 1.2 µM.

`c1cncc(-c2cc(CNC34CC5CC(CC(C5)C3)C4)no2)c1` displayed an inhibition in assay [2] of 53%. Also, in assay [4], the Activity came to 105.5%.

`Clc1cc(-c2cc(CNC34CC5CC(CC(C5)C3)C4)no2)c(Cl)s1` showed an inhibition in assay [2] of 87.7%. The Activity in assay [4] stood at 10.1%.

The compound `OC12CC3CC(C1)CC(NCc1cc(-c4ccccc4Cl)on1)(C3)C2` registered an inhibition in assay [2] of 87.1%. For the same compound, the values for the Activity entry in assay [3] and in assay [4] were “Dose-dependent effect” and 8.3%, respectively. Besides, the EC50 in assay [6] came to 0.9 µM.

Compound `COc1ccc(-c2cc(CNC34CC5CC(CC(C5)C3)C4)no2)cn1` returned an inhibition in assay [2] of 58%. The Activity in assay [4] was 21.7%.

`OC12CC3CC(C1)CC(NCc1cc(-c4cc(Cl)sc4Cl)on1)(C3)C2` had an inhibition in assay [2] of 89.9%. Also, in assay [4], the Activity came to 13.7%. Also, in assay [7], the outcome was inactive.

Take `FC(F)(F)Oc1cccc(-c2cc(CNC34CC5CC(CC(C5)C3)C4)no2)c1`: the inhibition in assay [2] was 56.7%. The Activity in assay [4] came to 72.7%.

For the compound `c1ccc(-c2cc(CNC34CC5CC(CC(C5)C3)C4)no2)cc1`, the Activity entry in assay [3] is “Dose-dependent effect”; in assay [4], 13.5%. The EC50 in assay [6] was found to be 0.3 µM.

`COc1sccc1-c1cc(CNC23CC4CC(CC(C4)C2)C3)no1`: the inhibition in assay [2] turned out to be 94.2%. Further, in assay [4], the Activity turned out to be 7.2%.

`Clc1cc(-c2cc(CNC34CC5CC(CC(C5)C3)C4)no2)cs1` yielded an inhibition in assay [2] of 87.9%. Besides, in assay [4], the Activity amounted to 10.9%.

As for `CSc1cccc(-c2cc(CNC34CC5CC(CC(C5)C3)C4)no2)c1`, the inhibition in assay [2] was found to be 69.6%. In assay [4], the Activity was found to be 56.3%.

The compound `NC(=O)c1ccc(-c2cc(CNC34CC5CC(CC(C5)C3)C4)no2)cc1` gave an inhibition in assay [2] of 47.4%. In assay [4], the Activity is given as 57.1%.

In assay [2], `CN(C)c1ccc(-c2cc(CNC34CC5CC(CC(C5)C3)C4)no2)cc1` registered an inhibition of 83.2%. In addition, the Activity in assay [4] worked out at 35.7%.

In general, EC50 refers to the concentration needed to bring the measured effect to its halfway point. What is called inhibition is the percentage by which the read-out fell short of the control.

Values taken from ChEMBL document CHEMBL3997811.
